{"source": "ChEMBL document CHEMBL1134624", "about": "“Potent and selective ET-A antagonists. 1. Syntheses and structure-activity relationships of N-(6-(2-(aryloxy)ethoxy)-4-pyrimidinyl)sulfonamide derivatives” (J Med Chem, 2001)", "key": {"[1]": {"target": "T1, Endothelin receptor type B (Homo sapiens, UniProt P24530)", "T1 sequence (P24530 whole entry)": "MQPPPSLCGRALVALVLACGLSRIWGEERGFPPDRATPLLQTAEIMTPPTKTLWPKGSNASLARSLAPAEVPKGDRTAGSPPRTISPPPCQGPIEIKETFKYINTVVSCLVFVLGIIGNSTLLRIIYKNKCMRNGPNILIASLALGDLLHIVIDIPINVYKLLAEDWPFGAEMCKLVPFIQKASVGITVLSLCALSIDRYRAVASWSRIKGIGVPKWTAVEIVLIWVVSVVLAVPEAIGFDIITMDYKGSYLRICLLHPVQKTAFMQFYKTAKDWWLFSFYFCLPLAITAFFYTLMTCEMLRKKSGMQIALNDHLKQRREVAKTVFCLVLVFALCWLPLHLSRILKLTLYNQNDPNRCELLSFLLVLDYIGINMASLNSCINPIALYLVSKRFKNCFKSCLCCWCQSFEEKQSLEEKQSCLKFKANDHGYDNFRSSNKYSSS", "assay": "Ability to inhibit specific binding of [125I]- -ET-1 to human GH cells which express endothelin B receptor", "assay_type": "cell-based"}, "Endothelin-1 receptor [2]": {"target": "T2, Endothelin-1 receptor (Rattus norvegicus, UniProt P26684)", "T2 sequence (P26684 whole entry)": "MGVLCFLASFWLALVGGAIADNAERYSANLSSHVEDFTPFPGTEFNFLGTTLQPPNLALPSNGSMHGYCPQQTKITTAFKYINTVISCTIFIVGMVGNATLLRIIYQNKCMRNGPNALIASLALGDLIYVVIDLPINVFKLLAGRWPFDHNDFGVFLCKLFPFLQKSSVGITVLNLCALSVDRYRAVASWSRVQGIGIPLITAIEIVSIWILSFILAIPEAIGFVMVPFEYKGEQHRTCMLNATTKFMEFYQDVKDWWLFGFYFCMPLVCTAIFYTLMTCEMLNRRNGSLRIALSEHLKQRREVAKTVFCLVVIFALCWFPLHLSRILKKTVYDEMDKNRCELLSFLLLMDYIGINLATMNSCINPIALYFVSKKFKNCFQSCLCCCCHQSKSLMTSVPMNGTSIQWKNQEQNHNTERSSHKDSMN", "assay": "In vitro for specific binding of [125I]ET1 to A10 cell expressed in endothelin A receptor", "assay_type": "cell-based"}, "Endothelin-1 receptor [3]": {"target": "T3, Endothelin-1 receptor (Sus scrofa, UniProt Q29010)", "T3 sequence (Q29010 whole entry)": "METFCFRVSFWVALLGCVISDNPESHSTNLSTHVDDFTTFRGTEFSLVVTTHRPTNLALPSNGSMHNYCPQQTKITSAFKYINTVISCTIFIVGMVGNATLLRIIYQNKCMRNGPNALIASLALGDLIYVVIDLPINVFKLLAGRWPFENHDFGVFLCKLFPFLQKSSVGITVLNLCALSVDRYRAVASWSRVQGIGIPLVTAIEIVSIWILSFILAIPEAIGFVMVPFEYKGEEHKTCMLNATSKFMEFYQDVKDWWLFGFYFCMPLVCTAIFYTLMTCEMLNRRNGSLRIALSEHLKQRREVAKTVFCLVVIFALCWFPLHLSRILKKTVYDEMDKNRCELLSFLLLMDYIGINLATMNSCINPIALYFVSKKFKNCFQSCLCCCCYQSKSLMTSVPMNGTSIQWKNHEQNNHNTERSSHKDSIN", "assay": "In vitro inhibition of [125I]ET1 binding to Endothelin A receptor in porcine aortic membrane from endothelial cells", "assay_type": "cell membranes", "details": "in the assay text read “with endothelium removed” for “from endothelial cells”", "outline": "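Endothelium-free porcine aorta homogenized in 10 mM MOPS (pH 7.4) with 20% sucrose. Membranes spun 1000g 15 min, then supernatant 90000g 45 min, and resuspended in 5 mM HEPES-Tris. Incubated with 20 pM final 125I-ET-1 and graded compound concentrations in 50 mM Tris-HCl pH 7.4, 0.1% BSA, protease inhibitors, EDTA, 2 h at 25 °C. Filtered, washed, gamma-counted.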"}, "[4]": {"target": "T1, Endothelin receptor type B", "assay": "In vitro for specific binding of [125I]ET1 to GHcell expressed in Endothelin B receptor"}}}
{"smiles": "COc1cccc(Oc2c(NS(=O)(=O)c3ccc(C(C)(C)C)cc3)ncnc2OCCO)c1", "values": [{"measurement": "IC50", "setting": "[1]", "result": 1100, "unit": "nM"}, {"measurement": "IC50", "setting": "Endothelin-1 receptor [2]", "result": 230, "unit": "nM"}, {"measurement": "IC50", "setting": "Endothelin-1 receptor [3]", "result": 160, "unit": "nM"}]}
{"smiles": "Cc1ccc(-c2c(NS(=O)(=O)c3ccc(C(C)(C)C)cc3)ncnc2OCCOc2ncc(-c3cccs3)cn2)cc1", "values": [{"measurement": "IC50", "setting": "[4]", "result": 3.8, "unit": "nM"}]}
{"smiles": "COc1ccccc1Oc1c(NS(=O)(=O)c2ccc(C(C)(C)C)cc2)nc(-c2ncccn2)nc1OCCO", "note": "[BOSENTAN SODIUM]", "values": [{"measurement": "IC50", "setting": "Endothelin-1 receptor [2]", "result": 1.4, "unit": "nM"}, {"measurement": "IC50", "setting": "Endothelin-1 receptor [3]", "result": 7.5, "unit": "nM"}]}
{"smiles": "Cc1ccc(-c2c(NS(=O)(=O)c3ccc(C(C)(C)C)cc3)ncnc2OCCOc2ncc(-c3ccco3)cn2)cc1", "values": [{"measurement": "IC50", "setting": "[4]", "result": 7, "unit": "nM"}]}
{"smiles": "Cc1ccc(-c2c(NS(=O)(=O)c3ccc(C(C)(C)C)cc3)ncnc2OCCOc2ncc(Cl)cn2)cc1", "values": [{"measurement": "IC50", "setting": "[4]", "result": 28, "unit": "nM"}]}
{"smiles": "CSc1cnc(OCCOc2ncnc(NS(=O)(=O)c3ccc(C(C)(C)C)cc3)c2-c2ccc(C)cc2)nc1", "values": [{"measurement": "IC50", "setting": "[4]", "result": 220, "unit": "nM"}]}
{"smiles": "COc1cnc(OCCOc2ncnc(NS(=O)(=O)c3ccc(C(C)(C)C)cc3)c2-c2ccc(C)cc2)nc1", "values": [{"measurement": "IC50", "setting": "[4]", "result": 240, "unit": "nM"}]}
{"smiles": "Cc1ccc(-c2c(NS(=O)(=O)c3ccc(C(C)(C)C)cc3)ncnc2OCCOc2ncc(Br)cn2)cc1", "values": [{"measurement": "IC50", "setting": "[4]", "result": 38, "unit": "nM"}]}
